The source made the active and inactive calls.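 The calls were made as follows, unless noted: active = inhibition above 20% together with a positive visual image hit; inconclusive = visual image hit but inhibition not above 20%; inactive = no visual image hit.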
Key:
[1] = inhibitors of TNFa-induced NFkB p65 translocation, primary screen, imaging, HUVEC, MLSMR starter and 10KST1 sets (AID 438); conditions: HUVEC TNFa-induced p65 nuclear translocation; cell count: measured here: nuclei count (cytotoxicity indicator), at 2.08 µM; inhibition: at 2 µM, stronger effect = higher value, 0% TNFa-plus-vehicle, 100% no-TNFa wells;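 also: compound added about 3h40 before a 20 min TNFalpha stimulation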;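 as to inhibition: signal is the nuclear over cytoplasmic p65 intensity ratio per well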
[2] = reduction of polyQ htt aggregates in cells – imaging, exon1htt(103Q)mCFP cells, high-content imaging, primary screen (AID 483;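 active = visual image review flags a hit and inhibition of aggregation exceeds 20%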;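 also: compound exposure lasted 3 days before fixation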;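 as to nuclei count: percent of the per-plate median nuclei count of sample wells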); conditions: exon1htt(103Q)mCFP cell line, aggregate imaging, at 2 µM; inhibition of aggregation: stronger effect = higher value; nuclei count: measured here: cell count, toxicity
[3] = endothelial E-selectin expression blockers – imaging, HUVEC, immunofluorescence, MLSMR starter and 10KST1 sets, primary screen (AID 487;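 active = visually confirmed hit in the image check and inhibition above 20%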;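 as to inhibition: signal is fraction of cell area covered by stained E-selectin grains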;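 as to nuclei count: 100% = median nuclei count of all wells on the same plate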); conditions: HUVEC TNFalpha-induced E-selectin immunofluorescence imaging, at 2 µM; inhibition: stronger effect = higher value; nuclei count: measured here: cell number, toxicity
[4] = target: Voltage-gated potassium channel subunit beta-2 (Rattus norvegicus) (UniProt P62483); assay: inhibitors of rat Kvbeta2 reductase activity – biochemical, NADPH fluorescence, primary screen (AID 622;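 active = fluorescence slope higher than the sample average by over 3 SD, cut at about -0.22 in these data, passing the limit was not always enough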;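 also: slope of raw intensity against log time taken from 70 to 1610 s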); conditions: recombinant KvBeta, 4-cyanobenzaldehyde reduction, at 10 µM, stronger effect = higher value
[5] = target: Voltage-gated potassium channel subunit beta-2 (Rattus norvegicus) (UniProt P62483); assay: enhancers of rat Kvbeta2 NADPH turnover – biochemical, NADPH fluorescence, primary screen (AID 623;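 active = NADPH fluorescence slope more negative than the mean of all samples by about 3 SD, 99.7% confidence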;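 also: fluorescence intensity change per second fitted from 20 to 320 s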); conditions: Recombinant KvBeta, NADPH fluorescence decrease slope, 10 min; at 10 µM; stronger effect = lower value
[6] = target: Muscarinic acetylcholine receptor M4 (Homo sapiens) (UniProt P08173); assay: M4-linked GIRK flux change, two-sided – cell-based, HEK293 M4/GIRK, thallium flux, BTC-AM, M4 allosteric agonist project, primary screen (AID 625;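 active = fluorescence slope after compound addition differing from the mean of all tested samples at 99.7% confidence, mostly higher but some lower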;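 also: thallium influx through GIRK channels coupled to M4 in HEK293 cells with BTC-AM dye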); conditions: at 10 µM, actives lie on both sides
Method in brief: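 System: HEK293 cells with M4 receptor and GIRK channels | Incubation: Cells overnight at 37 °C, BTC-AM loading 1 h, reads 2 min total | Technique: Kinetic BTC-AM fluorescence sampled at 1 Hz, 10 s pre-addition baseline | Measure: Post-addition slope, 15–24 s, of baseline-normalized fluorescence | Control set: Carbachol positive, DMSO negative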

[7] = blockers of RIG-like receptor reporter activation – cell-based, Sendai virus stimulus, luciferase, 10K MLSCN set, TLR/RLR signaling modifier project, primary screen (AID 602276;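 active = inhibition at or above 50% at 10 µM; inactive = inhibition below 50%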;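 also: firefly luciferase from ISG56 promoter only with Renilla not read in this screen; 0% = Sendai virus plus DMSO and 100% = medium plus DMSO without virus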); conditions: HEK293 RL24 IRF3 luciferase reporter, at 10 µM, stronger effect = higher value
[8] = TLR3 IRF3 reporter activation blockers – cell-based, poly I:C stimulus, luciferase, 10K MLSCN set, primary screen (AID 602277;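 active = inhibition of the reporter signal at or above 50%; inactive = inhibition below 50%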); conditions: HEK293-TLR3 RL24 IRF3 luciferase reporter, at 10 µM, stronger effect = higher value

Muscarinic acetylcholine receptor M4 (Homo sapiens), sequence (P08173 whole entry, looked up): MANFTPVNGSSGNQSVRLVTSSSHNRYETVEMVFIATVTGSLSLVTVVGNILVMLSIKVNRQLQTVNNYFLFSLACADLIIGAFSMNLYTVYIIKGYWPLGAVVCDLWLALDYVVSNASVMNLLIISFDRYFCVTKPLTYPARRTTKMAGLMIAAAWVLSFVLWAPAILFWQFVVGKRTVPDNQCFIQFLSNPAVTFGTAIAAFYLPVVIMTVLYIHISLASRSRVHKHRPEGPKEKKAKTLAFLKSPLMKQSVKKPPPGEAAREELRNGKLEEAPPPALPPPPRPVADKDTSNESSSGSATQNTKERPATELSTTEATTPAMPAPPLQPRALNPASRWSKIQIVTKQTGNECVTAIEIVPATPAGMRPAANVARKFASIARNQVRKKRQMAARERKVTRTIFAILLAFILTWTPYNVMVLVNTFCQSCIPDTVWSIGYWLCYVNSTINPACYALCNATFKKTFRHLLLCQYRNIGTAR
Voltage-gated potassium channel subunit beta-2 (Rattus norvegicus), sequence (P62483 whole entry, looked up): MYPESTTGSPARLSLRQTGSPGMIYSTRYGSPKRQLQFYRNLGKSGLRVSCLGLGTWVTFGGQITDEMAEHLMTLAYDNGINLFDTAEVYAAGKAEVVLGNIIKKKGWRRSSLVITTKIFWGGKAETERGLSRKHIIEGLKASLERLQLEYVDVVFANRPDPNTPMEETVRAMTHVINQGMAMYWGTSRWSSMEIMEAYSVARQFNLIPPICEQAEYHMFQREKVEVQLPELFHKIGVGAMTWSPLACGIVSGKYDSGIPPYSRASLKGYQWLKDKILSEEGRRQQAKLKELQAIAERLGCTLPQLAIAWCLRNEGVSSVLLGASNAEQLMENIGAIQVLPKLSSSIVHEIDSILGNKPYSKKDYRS

| SMILES | cell count [1] | inhibition [1] | inhibition of aggregation [2] | nuclei count [2] [%] | inhibition [3] | nuclei count [3] [%] | fluorescence slope [4] | NADPH fluorescence slope [5] | fluorescence slope [6] | inhibition [7] | inhibition [8] |
| --- | --- | --- | --- | --- | --- | --- | --- | --- | --- | --- | --- |
| CCC(=O)n1nc(-c2ccco2)nc1N | 594 | -0.5% (inactive) | -13.1% (inactive) | 104 | -153% (inactive) | 114 | -0.486 (inactive) | -4.1e-05 (inactive) | 0.00538 (inactive) | 14.3% (inactive) | 15.1% (inactive) |
| Cc1nnc(N(Cc2ccco2)C(=O)c2cccc(C#N)c2)s1 | 428 | 7.3% (inactive) | 9.6% (inactive) | 101 | 11.7% (inactive) | 111 | -0.569 (inactive) | -1.4e-05 (inactive) | 0.00607 (inactive) | -0.114% (inactive) | 5.23% (inactive) |
| O=C(Nc1ccc2c(c1)OCO2)c1ccc(Br)c(S(=O)(=O)N2CCCC2)c1 | 660 | -5.2% (inactive) | -2% (inactive) | 103 | -99.5% (inactive) | 90.4 | -0.505 (inactive) | -6.5e-05 (inactive) | 0.0042 (inactive) | -20.9% (inactive) | -15.4% (inactive) |
| CNC(=O)Nc1cccc(C(F)(F)F)c1 | 299 | -3.3% (inactive) | -31% (inactive) | 97.6 | -46.4% (inactive) | 130 | -0.566 (inactive) | -5.5e-05 (inactive) | 0.00624 (inactive) | 0.0526% (inactive) | 4.51% (inactive) |
| COc1cccc(C(=O)CSc2nnc(COc3cccc4cccnc34)o2)c1 | 558 | -6.3% (inactive) | -10.3% (inactive) | 117 | -1.4% (inactive) | 197 | -0.51 (inactive) | 3.4e-05 (inactive) | 0.00397 (inactive) | -8.03% (inactive) | -13.7% (inactive) |
| CCOC(=O)c1sc(NC(=O)CSc2nc3c(cc2C#N)CCC3)c(C#N)c1C | 775 | -6.4% (inactive) | -2.5% (inactive) | 94.5 | -140% (inactive) | 140 | -0.457 (inactive) | 2.2e-05 (inactive) | 0.00501 (inactive) | 18.5% (inactive) | 18.8% (inactive) |
| COc1ccc(C2C(C(=O)c3sc(C)nc3C)=C(O)C(=O)N2CCN2CCOCC2)cc1 (stereo not drawn) | 438 | 4.5% (inactive) | 0.7% (inactive) | 107 | 31.3% (inactive) | 84.8 | -0.531 (inactive) | -5.5e-05 (inactive) | 0.00651 (inactive) | 4% (inactive) | 1.15% (inactive) |
| O=C(Cn1c(SCC(=O)N2CCCc3ccccc32)nc2ccccc21)N1CCCC1 | 723 | -5.1% (inactive) | -15.7% (inactive) | 107 | -126% (inactive) | 124 | -0.458 (inactive) | -3.6e-05 (inactive) | 0.00587 (inactive) | 1.52% (inactive) | 20.1% (inactive) |
| CCCCNC(=O)c1c(C)cc(=O)oc1C | 541 | -21.8% (inactive) | -12.9% (inactive) | 141 | -29% (inactive) | 106 | -0.531 (inactive) | -2.1e-05 (inactive) | 0.0056 (inactive) | 18.4% (inactive) | 14% (inactive) |
| COc1ccc(OC)c(NC(=O)c2cn(C)c(=O)c3cc(OC)c(OC)cc23)c1 | 782 | -20.3% (inactive) | 1.3% (inactive) | 97.7 | 10.9% (inactive) | 119 | -0.307 (inactive) | -1.5e-05 (inactive) | 0.00686 (inactive) | -16.7% (inactive) | -26.6% (inactive) |
| CCOC(=O)c1c(NC(=O)OC)sc(C(=O)N(C)C)c1C | 321 | -5.4% (inactive) | 1.3% (inactive) | 103 | 1.1% (inactive) | 115 | -0.312 (inactive) | -4.5e-05 (inactive) | 0.00682 (inactive) | 7.2% (inactive) | 14.6% (inactive) |
| N#CCSCC(=O)Nc1ccc(F)cc1 | 511 | 4.1% (inactive) | -5.3% (inactive) | 108 | 10.5% (inactive) | 99.2 | -0.462 (inactive) | -5.6e-05 (inactive) | 0.00474 (inactive) | 13.5% (inactive) | 26.3% (inactive) |
| O=C1c2ccccc2C(=O)N1OCc1ccccc1 | 457 | -6% (inactive) | 13.7% (inactive) | 80.1 | -71.8% (inactive) | 126 | -0.608 (inactive) | -3.7e-05 (inactive) | 0.00373 (inactive) | 16.6% (inactive) | 21.5% (inactive) |
| O=C(CSc1nnc(-c2cccnc2)o1)Nc1ccccn1 | 328 | 3.2% (inactive) | 7.3% (inactive) | 99.4 | -60.6% (inactive) | 131 | -0.317 (inactive) | 5.1e-06 (inactive) | 0.0082 (inactive) | -56.5% (inactive) | -126% (inactive) |
| COC(=O)c1[nH]c2ccccc2c1NS(=O)(=O)c1ccc(OC)cc1OC | 655 | -11.9% (inactive) | 13% (inactive) | 103 | -72% (inactive) | 118 | -0.524 (inactive) | -0.000111 (inactive) | 0.00563 (inactive) | 19.9% (inactive) | 37.3% (inactive) |
| O=S(=O)(c1ccccc1)N1CCN(C2CCCCCCC2)CC1 | 221 | 9.7% (inactive) | 9% (inactive) | 80.6 | -53.1% (inactive) | 148 | -0.479 (inactive) | -1.1e-05 (inactive) | 0.00309 (inactive) | -8.03% (inactive) | -10% (inactive) |
| O=C(C1CC1)N1CCc2cc(S(=O)(=O)N(CCO)Cc3ccccc3)ccc21 | 612 | 7.7% (inactive) | -16% (inactive) | 108 | -91% (inactive) | 122 | -0.498 (inactive) | 0.000108 (inactive) | 0.00651 (inactive) | -3.85% (inactive) | -12.4% (inactive) |
| FC(F)(F)COc1nc(N2CCCCC2)nc(N2CCNCC2)n1 | 372 | -7.9% (inactive) | -3.5% (inactive) | 99.5 | 13.6% (inactive) | 109 | -0.321 (inactive) | -5.4e-05 (inactive) | 0.00559 (inactive) | 4.6% (inactive) | 21.6% (inactive) |
| COc1ccc(CCNS(=O)(=O)c2ccc3c(c2)CCN3C(=O)CCC(=O)O)cc1OC | 620 | -6.5% (inactive) | 0.9% (inactive) | 125 | -14.5% (inactive) | 121 | -0.553 (inactive) | 7.1e-06 (inactive) | 0.00473 (inactive) | 12.6% (inactive) | 21.5% (inactive) |
| Cc1ccc(C(C)C)c(OCc2nnc(SCC(=O)Nc3ncc(C)s3)n2C)c1 | 663 | 0.5% (inactive) | -35.5% (inactive) | 108 | -36.3% (inactive) | 108 | -0.545 (inactive) | -3.2e-05 (inactive) | 0.00564 (inactive) | 9.43% (inactive) | 12.4% (inactive) |
| C=CCn1c(=O)[nH]c2cc(C(=O)N3CCN(c4cc(C)ccc4C)CC3)ccc2c1=O | 481 | -28.5% (inactive) | -1.6% (inactive) | 109 | -67.4% (inactive) | 127 | -0.245 (inactive) | -2.6e-05 (inactive) | 0.00726 (inactive) | 14.1% (inactive) | -2.95% (inactive) |
| O=C(O)CC1CCCC(c2ccccc2)C1=O (stereo not drawn) | 658 | -6.5% (inactive) | -35% (inactive) | 103 | 108% (active) | 102 | -0.544 (inactive) | -7.4e-06 (inactive) | 0.00508 (inactive) | 8.33% (inactive) | 11.2% (inactive) |
| CC(=O)Nc1ccc(Cl)c(C(N)=O)c1 | 445 | -0.6% (inactive) | -12.1% (inactive) | 94.4 | -97.8% (inactive) | 113 | -0.581 (inactive) | -7.9e-05 (inactive) | 0.00404 (inactive) | 19.4% (inactive) | 23.4% (inactive) |
| CCOC(=O)c1cccc(NC(=O)CSc2nnc(-c3ccoc3C)n2CCOC)c1 | 553 | -9.5% (inactive) | 1% (inactive) | 89.7 | -140% (inactive) | 133 | -0.577 (inactive) | 7.3e-06 (inactive) | 0.00584 (inactive) | 18.8% (inactive) | 27.2% (inactive) |
| CCOc1cc(S(=O)(=O)NCc2ccccn2)c(C)cc1C | 412 | -15.9% (inactive) | -0.5% (inactive) | 112 | -20% (inactive) | 68.1 | -0.44 (inactive) | -3.9e-05 (inactive) | 0.0075 (inactive) | 8.05% (inactive) | 20.9% (inactive) |
| Cn1c(Cc2cccs2)nnc1SCC(=O)N1CCc2ccccc21 | 369 | -1.8% (inactive) | 14.1% (inactive) | 93.4 | -67.8% (inactive) | 93.3 | -0.479 (inactive) | -6.1e-05 (inactive) | 0.00472 (inactive) | 8.51% (inactive) | 16.5% (inactive) |
| COC(=O)C1(C)NC(c2ccco2)C2C(=O)N(c3ccc(C)cc3)C(=O)C21 (stereo not drawn) | 560 | -17.5% (inactive) | -8.7% (inactive) | 113 | -40.3% (inactive) | 114 | -0.318 (inactive) | -3.5e-05 (inactive) | 0.00521 (inactive) | 14.7% (inactive) | 17.2% (inactive) |
| COC(=O)c1ccc2c(=O)n(Cc3ccco3)c(SCC(=O)Nc3ccc(C)c(Cl)c3)nc2c1 | 445 | 5% (inactive) | 10.1% (inactive) | 115 | 4.9% (inactive) | 91 | -0.436 (inactive) | -2.2e-05 (inactive) | 0.00926 (inactive) | 13.7% (inactive) | 28.2% (inactive) |

Reference: PubChem BioAssay
